Data published in ChEMBL document CHEMBL1150387, “Development and experimental validation of a docking strategy for the generation of kinase-targeted libraries” (J Med Chem, 2008).

How the values were obtained:
[1] = biological target: RAC-alpha serine/threonine-protein kinase (Homo sapiens) (UniProt P31749); experiment: Inhibition of AKT1/PKBalpha at 10 uM by HTRF assay relative to control
How it was run: (§1)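 HTRF kinase assay, one panel of kinases. Inhibitor stock 50 µM in 100% DMSO; tested at 10 µM. ATP and substrate at final levels near Km. Final buffer: 50 mM Hepes/NaOH pH 7.4, 40 µM Na3VO4, 0.005% Tween-20, 1 mM DTT, MnCl2 or MgCl2 at kinase-dependent levels. Started by adding ATP/substrate. Reaction run at room temperature, time varied by kinase. Detection mix in 50 mM Hepes pH 7.4, 0.1% BSA, 150 mM KF, incubated ≥1 h at room temperature. Activity expressed as % of uninhibited control; n=2.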

[2] = biological target: Calcium/calmodulin-dependent protein kinase type II subunit alpha (Homo sapiens) (UniProt Q9UQM7); experiment: Inhibition of CaMK2alpha at 10 uM by HTRF assay relative to control; how it was run: as §1
[3] = biological target: Mitogen-activated protein kinase 14 (Homo sapiens) (UniProt Q16539); experiment: Inhibition of p38alpha at 10 uM by HTRF assay relative to control; how it was run: as §1
[4] = biological target: Insulin-like growth factor 1 receptor (Homo sapiens) (UniProt P08069); experiment: Inhibition of IGF1R at 10 uM by HTRF assay relative to control; how it was run: as §1
[5] = biological target: Tyrosine-protein kinase Fes/Fps (Homo sapiens) (UniProt P07332); experiment: Inhibition of FES at 10 uM by HTRF assay relative to control; how it was run: as §1
[6] = biological target: Protein kinase C gamma type (Homo sapiens) (UniProt P05129); experiment: Inhibition of PKCgamma at 10 uM by HTRF assay relative to control; how it was run: as §1
[7] = biological target: Vascular endothelial growth factor receptor 2 (Homo sapiens) (UniProt P35968); experiment: Inhibition of KDR at 10 uM by HTRF assay relative to control; how it was run: as §1
[8] = biological target: Serine/threonine-protein kinase Chk2 (Homo sapiens) (UniProt O96017); experiment: Inhibition of CHK2 at 10 uM by HTRF assay relative to control; how it was run: as §1
[9] = biological target: Tyrosine-protein kinase ABL1 (Homo sapiens) (UniProt P00519); experiment: Inhibition of Abl at 10 uM by HTRF assay relative to control; how it was run: as §1
[10] = biological target: T1, Inhibitor of nuclear factor kappa-B kinase subunit beta (Homo sapiens) (UniProt O14920); experiment: Inhibition of IKK-beta at 10 uM by HTRF assay relative to control; how it was run: as §1
T1 sequence (whole entry): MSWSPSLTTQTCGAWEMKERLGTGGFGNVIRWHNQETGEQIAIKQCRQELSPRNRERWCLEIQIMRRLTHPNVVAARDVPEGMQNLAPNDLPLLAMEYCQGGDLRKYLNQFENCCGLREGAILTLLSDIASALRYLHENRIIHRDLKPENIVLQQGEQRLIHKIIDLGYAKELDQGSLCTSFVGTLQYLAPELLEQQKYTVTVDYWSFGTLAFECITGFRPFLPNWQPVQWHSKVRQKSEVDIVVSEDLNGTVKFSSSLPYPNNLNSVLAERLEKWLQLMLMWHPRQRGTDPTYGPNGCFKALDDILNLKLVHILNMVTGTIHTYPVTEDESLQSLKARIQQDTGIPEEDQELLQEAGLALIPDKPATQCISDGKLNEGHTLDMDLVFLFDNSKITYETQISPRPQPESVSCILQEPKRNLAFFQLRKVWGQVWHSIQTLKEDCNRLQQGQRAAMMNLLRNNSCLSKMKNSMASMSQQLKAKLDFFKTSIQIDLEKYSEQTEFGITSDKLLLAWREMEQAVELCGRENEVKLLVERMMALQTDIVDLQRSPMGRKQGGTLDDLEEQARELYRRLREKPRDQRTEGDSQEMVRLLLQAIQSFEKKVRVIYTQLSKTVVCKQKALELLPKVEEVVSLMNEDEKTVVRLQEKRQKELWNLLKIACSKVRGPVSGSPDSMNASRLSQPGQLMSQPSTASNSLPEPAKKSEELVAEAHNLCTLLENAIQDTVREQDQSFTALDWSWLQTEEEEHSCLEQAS

[11] = biological target: T2, Ephrin type-B receptor 4 (Homo sapiens) (UniProt P54760); experiment: Inhibition of EphB4 at 10 uM by HTRF assay relative to control; how it was run: as §1
T2 sequence (whole entry): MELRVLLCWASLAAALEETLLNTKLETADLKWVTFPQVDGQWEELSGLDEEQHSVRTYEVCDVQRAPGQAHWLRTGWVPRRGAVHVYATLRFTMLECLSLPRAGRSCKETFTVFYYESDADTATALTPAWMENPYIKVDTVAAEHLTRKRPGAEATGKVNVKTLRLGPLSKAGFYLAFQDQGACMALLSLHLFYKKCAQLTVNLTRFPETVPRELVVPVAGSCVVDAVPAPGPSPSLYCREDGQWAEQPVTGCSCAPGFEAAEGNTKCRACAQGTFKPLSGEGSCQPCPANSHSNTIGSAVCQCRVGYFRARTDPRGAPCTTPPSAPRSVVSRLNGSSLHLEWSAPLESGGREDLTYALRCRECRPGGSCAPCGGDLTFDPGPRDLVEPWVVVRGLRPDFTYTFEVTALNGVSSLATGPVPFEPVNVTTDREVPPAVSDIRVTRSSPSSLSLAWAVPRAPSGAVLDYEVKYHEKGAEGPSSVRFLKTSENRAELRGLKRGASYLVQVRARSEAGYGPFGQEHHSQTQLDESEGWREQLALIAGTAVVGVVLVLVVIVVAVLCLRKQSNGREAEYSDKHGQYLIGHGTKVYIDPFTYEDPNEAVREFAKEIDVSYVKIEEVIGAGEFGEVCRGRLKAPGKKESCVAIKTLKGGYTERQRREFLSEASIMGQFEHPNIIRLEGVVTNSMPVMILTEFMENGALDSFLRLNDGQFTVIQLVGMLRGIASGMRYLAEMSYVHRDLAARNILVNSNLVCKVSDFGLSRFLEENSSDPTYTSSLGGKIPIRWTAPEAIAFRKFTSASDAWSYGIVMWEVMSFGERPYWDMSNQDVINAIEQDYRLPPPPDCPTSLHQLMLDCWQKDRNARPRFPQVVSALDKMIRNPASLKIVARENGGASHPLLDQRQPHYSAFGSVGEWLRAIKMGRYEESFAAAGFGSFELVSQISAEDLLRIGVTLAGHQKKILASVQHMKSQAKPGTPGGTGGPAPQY

[12] = biological target: Vascular endothelial growth factor receptor 1 (Homo sapiens) (UniProt P17948); experiment: Inhibition of FLT1 at 10 uM by HTRF assay relative to control; how it was run: as §1
[13] = Inhibition of AMPKalpha at 10 uM by HTRF assay relative to control; how it was run: as §1

Serine/threonine-protein kinase Chk2 (Homo sapiens), sequence (O96017 whole entry): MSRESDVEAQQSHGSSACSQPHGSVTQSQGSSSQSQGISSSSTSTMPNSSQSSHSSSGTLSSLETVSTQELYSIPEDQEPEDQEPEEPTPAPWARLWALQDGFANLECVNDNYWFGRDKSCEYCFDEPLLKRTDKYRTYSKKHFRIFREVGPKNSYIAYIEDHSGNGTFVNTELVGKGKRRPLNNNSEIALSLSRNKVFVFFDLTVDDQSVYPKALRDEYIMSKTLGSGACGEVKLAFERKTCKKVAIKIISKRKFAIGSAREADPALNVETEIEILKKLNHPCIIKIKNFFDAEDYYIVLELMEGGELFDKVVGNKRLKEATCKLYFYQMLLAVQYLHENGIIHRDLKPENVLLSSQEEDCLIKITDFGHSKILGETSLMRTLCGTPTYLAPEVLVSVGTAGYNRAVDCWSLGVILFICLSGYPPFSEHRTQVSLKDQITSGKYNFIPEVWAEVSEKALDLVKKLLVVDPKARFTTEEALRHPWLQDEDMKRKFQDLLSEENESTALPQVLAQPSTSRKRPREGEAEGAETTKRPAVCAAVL
Vascular endothelial growth factor receptor 1 (Homo sapiens), sequence (P17948 whole entry): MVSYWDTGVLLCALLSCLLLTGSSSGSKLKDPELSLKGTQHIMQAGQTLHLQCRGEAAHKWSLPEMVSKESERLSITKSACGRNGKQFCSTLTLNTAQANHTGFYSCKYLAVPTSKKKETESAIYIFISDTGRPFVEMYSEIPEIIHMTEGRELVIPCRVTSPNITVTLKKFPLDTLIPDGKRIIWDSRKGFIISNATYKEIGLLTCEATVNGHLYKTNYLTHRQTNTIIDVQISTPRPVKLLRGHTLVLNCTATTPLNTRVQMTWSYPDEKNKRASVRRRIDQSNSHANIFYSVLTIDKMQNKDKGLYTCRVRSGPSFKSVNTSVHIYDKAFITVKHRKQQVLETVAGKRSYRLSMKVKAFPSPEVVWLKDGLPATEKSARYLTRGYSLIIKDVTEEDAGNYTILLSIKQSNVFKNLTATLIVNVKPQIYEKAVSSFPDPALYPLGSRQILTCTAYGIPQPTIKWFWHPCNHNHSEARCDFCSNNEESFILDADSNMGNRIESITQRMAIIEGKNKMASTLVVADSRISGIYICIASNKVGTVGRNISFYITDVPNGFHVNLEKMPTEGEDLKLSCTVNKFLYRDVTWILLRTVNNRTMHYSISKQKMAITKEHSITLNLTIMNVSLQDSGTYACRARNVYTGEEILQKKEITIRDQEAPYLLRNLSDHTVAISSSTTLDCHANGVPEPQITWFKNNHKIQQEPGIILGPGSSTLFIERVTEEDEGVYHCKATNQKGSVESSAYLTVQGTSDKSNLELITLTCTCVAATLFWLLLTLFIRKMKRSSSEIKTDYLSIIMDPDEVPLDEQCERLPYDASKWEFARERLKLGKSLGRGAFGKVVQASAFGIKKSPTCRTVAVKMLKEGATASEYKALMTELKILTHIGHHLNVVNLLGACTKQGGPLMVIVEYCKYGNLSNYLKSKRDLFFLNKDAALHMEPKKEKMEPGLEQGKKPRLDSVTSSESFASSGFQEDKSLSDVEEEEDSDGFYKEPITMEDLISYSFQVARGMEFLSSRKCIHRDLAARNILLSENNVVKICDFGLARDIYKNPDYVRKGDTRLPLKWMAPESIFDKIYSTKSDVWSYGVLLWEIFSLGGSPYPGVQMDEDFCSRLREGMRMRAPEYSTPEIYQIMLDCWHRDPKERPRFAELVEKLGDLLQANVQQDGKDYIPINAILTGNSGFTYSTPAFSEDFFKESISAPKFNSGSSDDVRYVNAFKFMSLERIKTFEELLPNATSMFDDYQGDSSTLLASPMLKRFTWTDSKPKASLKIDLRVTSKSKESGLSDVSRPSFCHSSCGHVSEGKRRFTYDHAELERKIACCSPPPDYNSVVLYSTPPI
Insulin-like growth factor 1 receptor (Homo sapiens), sequence (P08069 31-736 limits assumed): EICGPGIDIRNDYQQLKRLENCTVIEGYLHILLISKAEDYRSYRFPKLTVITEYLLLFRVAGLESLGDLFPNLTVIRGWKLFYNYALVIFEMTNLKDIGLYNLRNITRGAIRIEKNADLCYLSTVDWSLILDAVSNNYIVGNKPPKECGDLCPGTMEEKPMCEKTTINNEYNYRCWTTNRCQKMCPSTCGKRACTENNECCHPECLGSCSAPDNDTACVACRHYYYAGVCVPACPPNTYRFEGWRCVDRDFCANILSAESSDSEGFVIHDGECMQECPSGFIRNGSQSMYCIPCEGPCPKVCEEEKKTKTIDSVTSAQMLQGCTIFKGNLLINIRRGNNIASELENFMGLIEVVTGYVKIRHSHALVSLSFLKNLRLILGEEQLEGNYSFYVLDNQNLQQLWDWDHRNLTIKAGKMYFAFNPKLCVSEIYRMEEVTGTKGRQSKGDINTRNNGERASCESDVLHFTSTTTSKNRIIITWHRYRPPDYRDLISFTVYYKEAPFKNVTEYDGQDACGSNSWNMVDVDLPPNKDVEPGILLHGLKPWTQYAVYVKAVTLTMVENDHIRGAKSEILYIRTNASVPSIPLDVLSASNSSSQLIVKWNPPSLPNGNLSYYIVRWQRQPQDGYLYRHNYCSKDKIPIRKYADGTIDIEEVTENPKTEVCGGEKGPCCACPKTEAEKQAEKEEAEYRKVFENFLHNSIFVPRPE
Insulin-like growth factor 1 receptor (Homo sapiens), sequence (P08069 741-1367 limits assumed): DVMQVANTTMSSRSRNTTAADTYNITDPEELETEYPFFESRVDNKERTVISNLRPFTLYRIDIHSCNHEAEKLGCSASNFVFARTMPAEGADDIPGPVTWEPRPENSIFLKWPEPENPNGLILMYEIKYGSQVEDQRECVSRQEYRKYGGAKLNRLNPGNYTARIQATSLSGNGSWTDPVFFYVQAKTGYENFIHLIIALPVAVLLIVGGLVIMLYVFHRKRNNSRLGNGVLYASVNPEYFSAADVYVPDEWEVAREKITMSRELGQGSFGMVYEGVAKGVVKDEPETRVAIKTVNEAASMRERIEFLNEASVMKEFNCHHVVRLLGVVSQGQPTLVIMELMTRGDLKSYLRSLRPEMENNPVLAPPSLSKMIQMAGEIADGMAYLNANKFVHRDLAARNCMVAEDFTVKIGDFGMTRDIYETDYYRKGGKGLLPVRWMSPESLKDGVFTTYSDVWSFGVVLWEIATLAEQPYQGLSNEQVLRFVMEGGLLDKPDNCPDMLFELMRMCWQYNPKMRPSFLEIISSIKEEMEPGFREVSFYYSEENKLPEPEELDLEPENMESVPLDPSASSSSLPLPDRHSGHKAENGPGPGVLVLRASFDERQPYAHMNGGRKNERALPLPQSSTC
Calcium/calmodulin-dependent protein kinase type II subunit alpha (Homo sapiens), sequence (Q9UQM7 whole entry): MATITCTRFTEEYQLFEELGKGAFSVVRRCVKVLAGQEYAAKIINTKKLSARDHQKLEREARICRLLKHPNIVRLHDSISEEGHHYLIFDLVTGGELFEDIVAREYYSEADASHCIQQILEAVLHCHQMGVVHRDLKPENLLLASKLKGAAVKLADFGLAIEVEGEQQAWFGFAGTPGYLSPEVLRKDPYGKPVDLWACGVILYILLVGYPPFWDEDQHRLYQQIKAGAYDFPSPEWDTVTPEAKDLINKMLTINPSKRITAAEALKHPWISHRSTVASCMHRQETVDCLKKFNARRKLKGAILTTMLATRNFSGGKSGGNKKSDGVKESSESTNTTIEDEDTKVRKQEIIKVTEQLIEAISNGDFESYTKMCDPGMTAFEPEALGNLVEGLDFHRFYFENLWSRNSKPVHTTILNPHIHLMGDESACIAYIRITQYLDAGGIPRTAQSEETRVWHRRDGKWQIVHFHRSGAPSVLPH
Tyrosine-protein kinase Fes/Fps (Homo sapiens), sequence (P07332 whole entry): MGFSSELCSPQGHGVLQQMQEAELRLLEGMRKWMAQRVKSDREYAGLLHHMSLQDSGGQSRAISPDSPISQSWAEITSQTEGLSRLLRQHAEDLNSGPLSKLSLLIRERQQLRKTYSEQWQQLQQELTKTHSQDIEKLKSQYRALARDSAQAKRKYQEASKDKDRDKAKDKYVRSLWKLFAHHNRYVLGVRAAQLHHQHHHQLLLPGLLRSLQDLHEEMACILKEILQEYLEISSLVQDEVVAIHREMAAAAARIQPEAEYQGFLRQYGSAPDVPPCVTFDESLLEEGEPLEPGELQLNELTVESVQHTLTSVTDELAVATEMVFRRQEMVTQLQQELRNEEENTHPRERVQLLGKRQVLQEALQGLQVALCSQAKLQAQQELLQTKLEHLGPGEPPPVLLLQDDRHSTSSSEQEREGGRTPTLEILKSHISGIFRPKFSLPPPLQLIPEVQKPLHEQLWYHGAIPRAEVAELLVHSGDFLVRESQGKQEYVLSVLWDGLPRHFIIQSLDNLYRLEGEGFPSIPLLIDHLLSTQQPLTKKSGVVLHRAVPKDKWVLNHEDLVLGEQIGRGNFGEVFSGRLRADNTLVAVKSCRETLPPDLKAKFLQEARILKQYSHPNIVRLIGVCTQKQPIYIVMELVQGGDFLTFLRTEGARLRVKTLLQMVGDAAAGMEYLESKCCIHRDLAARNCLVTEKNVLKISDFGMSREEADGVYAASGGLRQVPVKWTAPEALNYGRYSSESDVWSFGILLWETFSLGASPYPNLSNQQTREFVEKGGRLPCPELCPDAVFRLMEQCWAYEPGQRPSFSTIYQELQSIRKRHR
RAC-alpha serine/threonine-protein kinase (Homo sapiens), sequence (P31749 whole entry): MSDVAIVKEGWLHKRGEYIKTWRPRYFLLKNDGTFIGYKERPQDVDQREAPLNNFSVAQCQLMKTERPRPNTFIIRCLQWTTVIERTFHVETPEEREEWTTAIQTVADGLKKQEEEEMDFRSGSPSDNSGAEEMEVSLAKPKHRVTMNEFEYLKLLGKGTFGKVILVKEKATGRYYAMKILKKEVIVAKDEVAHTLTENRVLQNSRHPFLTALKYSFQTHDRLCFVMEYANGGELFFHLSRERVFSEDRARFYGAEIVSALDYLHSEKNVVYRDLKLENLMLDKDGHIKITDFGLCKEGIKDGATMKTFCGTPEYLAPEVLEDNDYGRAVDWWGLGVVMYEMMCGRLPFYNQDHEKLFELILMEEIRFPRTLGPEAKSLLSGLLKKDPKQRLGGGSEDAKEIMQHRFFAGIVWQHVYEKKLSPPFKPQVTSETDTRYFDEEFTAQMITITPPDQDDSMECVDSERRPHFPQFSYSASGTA

SMILES	inhibition [1]	inhibition [2]	inhibition [3]	inhibition [4]	inhibition [5]	inhibition [6]	inhibition [7]	inhibition [8]	inhibition [9]	inhibition [10]	inhibition [11]	inhibition [12]	inhibition [13]
Cc1cccc(N(C)c2cc(Nc3cccc(C(=O)NCc4ccc(N(C)C)cc4)c3)ncn2)c1	0%	0%	0%	0%	4%	10%	0%	0%	11%	3%	4%	21%	0%
CN(C)CC(C)(C)CNC(=O)C1CCN(c2cc(N3CCOCC3)nc(N)n2)CC1	0%	0%	0%	0%	3%	3%	12%	2%	2%	6%	0%	0%	11%
CC(=O)CCCCC(=O)N1CCN(c2nccc(Oc3cccc(C)c3)n2)CC1	0%	0%	10%	0%	16%	0%	14%	0%	1%	4%	0%	1%	9%
Cc1cccc(N(C)c2cc(N3CCN(CC(=O)Nc4nc(-c5ccccc5)cs4)CC3)ncn2)c1	0%	0%	0%	6%	0%	0%	9%	0%	6%	9%	0%	14%	14%
CC(=O)N1CCN(C(=O)c2cccc(Nc3cc(N(C)c4cccc(C)c4)ncn3)c2)CC1	0%	0%	4%	0%	18%	5%	41%	0%	47%	1%	0%	5%	0%
COc1ccc(-c2noc(CN3CCN(c4cc(Nc5cccc(O)c5)ncn4)CC3)n2)cc1	0%	0%	1%	0%	7%	5%	0%	0%	0%	2%	0%	0%	4%
CN(C)CC(C)(C)CNC(=O)c1cccc(Nc2nccc(Nc3ccc4ncsc4c3)n2)c1	0%	34%	23%	95%	97%	79%	89%	27%	96%	52%	18%	39%	72%
CN(CCc1ccccn1)C(=O)c1cccc(Nc2nccc(Nc3ccc4ncsc4c3)n2)c1	0%	0%	19%	50%	51%	27%	95%	7%	69%	36%	17%	72%	16%
O=C(NCc1cccnc1)c1cccc(-c2ccc(Nc3ccc4ncsc4c3)nn2)c1	5%	0%	0%	32%	18%	28%	62%	28%	23%	52%	0%	43%	54%
Nc1nc(N2CCOCC2)cc(N2CCC(C(=O)NCc3cccs3)CC2)n1	0%	0%	8%	0%	9%	0%	17%	0%	0%	5%	0%	0%	5%
COc1cccc(Nc2cc(Nc3cccc(C(=O)NCCCn4ccnc4)c3)nc(N)n2)c1	1%	0%	11%	8%	18%	0%	13%	3%	25%	4%	0%	4%	8%
Cc1cccc(N(C)c2cc(N3CCN(C(=O)Cc4c[nH]c5ccccc45)CC3)ncn2)c1	0%	0%	6%	0%	24%	2%	3%	0%	6%	3%	0%	0%	3%
COc1cccc(Nc2cc(N3CCC[C@H]3C(=O)NCCN3CCCCC3)nc(N)n2)c1	2%	0%	0%	1%	4%	2%	5%	0%	11%	6%	0%	13%	0%
Cc1cccc(N(C)c2cc(Nc3cccc(C(=O)NCc4ccncc4)c3)ncn2)c1	0%	0%	8%	0%	22%	2%	19%	5%	53%	0%	0%	0%	0%
COc1cccc(Nc2cc(Nc3cccc(C(=O)N(C)CCc4ccccn4)c3)nc(N)n2)c1	1%	0%	5%	0%	7%	1%	7%	4%	8%	6%	0%	15%	13%
Cc1cccc(N(C)c2cc(Nc3cccc(C(=O)N(CC(C)C)CC(C)C)c3)ncn2)c1	0%	0%	0%	0%	7%	3%	5%	0%	10%	0%	0%	5%	0%
Cc1cc(C(=O)N2CCN(c3ncnc4c3CN(Cc3ccccc3)CC4)CC2)c(C)n1C	0%	0%	0%	0%	0%	6%	0%	2%	5%	3%	0%	0%	0%
O=C(C1CCN(c2nccc(Nc3ccccc3)n2)CC1)N1CC[C@@H](O)C1	0%	0%	0%	0%	2%	5%	4%	0%	8%		0%	6%	7%
